Measurements as given in ChEMBL document CHEMBL2417539, “1-substituted (Dibenzo[b,d]thiophen-4-yl)-2-morpholino-4H-chromen-4-ones endowed with dual DNA-PK/PI3-K inhibitory activity” (J Med Chem, 2013).

Columns and labels:
[1] = test system: HeLa; test: Antiproliferative activity against human HeLa cells assessed as cell survival ratio at 0.1 uM treated 1 hr before 2Gy ionizing radiation measured after 6 to 8 days by DMR clonogenic assay; format: functional
Method in brief: (§1)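 HeLa cells seeded in 6-well dishes, incubated overnight at 37 °C/5% CO2, pre-treated 1 h with vehicle or inhibitor (0.1 or 0.5 μM), then given 2 Gy X-ray IR and held overnight. Medium then replaced without compound and culture continued 6-8 days. Colonies Giemsa-stained and counted automatically. DMR = % survival (vehicle, 2 Gy) / % survival (compound, 2 Gy).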

[2] = test system: HeLa; test: Antiproliferative activity against human HeLa cells assessed as cell survival ratio at 0.5 uM treated 1 hr before 2Gy ionizing radiation measured after 6 to 8 days by DMR clonogenic assay; format: functional; method in brief: as §1
[3] = biological target: DNA-dependent protein kinase catalytic subunit (Homo sapiens, UniProt P78527); test: Inhibition of human DNA-PK using GST-tagged p53N66 as substrate after 1 hr by ELISA-based chemiluminiscence assay
Chain of DNA-dependent protein kinase catalytic subunit (P78527 whole entry): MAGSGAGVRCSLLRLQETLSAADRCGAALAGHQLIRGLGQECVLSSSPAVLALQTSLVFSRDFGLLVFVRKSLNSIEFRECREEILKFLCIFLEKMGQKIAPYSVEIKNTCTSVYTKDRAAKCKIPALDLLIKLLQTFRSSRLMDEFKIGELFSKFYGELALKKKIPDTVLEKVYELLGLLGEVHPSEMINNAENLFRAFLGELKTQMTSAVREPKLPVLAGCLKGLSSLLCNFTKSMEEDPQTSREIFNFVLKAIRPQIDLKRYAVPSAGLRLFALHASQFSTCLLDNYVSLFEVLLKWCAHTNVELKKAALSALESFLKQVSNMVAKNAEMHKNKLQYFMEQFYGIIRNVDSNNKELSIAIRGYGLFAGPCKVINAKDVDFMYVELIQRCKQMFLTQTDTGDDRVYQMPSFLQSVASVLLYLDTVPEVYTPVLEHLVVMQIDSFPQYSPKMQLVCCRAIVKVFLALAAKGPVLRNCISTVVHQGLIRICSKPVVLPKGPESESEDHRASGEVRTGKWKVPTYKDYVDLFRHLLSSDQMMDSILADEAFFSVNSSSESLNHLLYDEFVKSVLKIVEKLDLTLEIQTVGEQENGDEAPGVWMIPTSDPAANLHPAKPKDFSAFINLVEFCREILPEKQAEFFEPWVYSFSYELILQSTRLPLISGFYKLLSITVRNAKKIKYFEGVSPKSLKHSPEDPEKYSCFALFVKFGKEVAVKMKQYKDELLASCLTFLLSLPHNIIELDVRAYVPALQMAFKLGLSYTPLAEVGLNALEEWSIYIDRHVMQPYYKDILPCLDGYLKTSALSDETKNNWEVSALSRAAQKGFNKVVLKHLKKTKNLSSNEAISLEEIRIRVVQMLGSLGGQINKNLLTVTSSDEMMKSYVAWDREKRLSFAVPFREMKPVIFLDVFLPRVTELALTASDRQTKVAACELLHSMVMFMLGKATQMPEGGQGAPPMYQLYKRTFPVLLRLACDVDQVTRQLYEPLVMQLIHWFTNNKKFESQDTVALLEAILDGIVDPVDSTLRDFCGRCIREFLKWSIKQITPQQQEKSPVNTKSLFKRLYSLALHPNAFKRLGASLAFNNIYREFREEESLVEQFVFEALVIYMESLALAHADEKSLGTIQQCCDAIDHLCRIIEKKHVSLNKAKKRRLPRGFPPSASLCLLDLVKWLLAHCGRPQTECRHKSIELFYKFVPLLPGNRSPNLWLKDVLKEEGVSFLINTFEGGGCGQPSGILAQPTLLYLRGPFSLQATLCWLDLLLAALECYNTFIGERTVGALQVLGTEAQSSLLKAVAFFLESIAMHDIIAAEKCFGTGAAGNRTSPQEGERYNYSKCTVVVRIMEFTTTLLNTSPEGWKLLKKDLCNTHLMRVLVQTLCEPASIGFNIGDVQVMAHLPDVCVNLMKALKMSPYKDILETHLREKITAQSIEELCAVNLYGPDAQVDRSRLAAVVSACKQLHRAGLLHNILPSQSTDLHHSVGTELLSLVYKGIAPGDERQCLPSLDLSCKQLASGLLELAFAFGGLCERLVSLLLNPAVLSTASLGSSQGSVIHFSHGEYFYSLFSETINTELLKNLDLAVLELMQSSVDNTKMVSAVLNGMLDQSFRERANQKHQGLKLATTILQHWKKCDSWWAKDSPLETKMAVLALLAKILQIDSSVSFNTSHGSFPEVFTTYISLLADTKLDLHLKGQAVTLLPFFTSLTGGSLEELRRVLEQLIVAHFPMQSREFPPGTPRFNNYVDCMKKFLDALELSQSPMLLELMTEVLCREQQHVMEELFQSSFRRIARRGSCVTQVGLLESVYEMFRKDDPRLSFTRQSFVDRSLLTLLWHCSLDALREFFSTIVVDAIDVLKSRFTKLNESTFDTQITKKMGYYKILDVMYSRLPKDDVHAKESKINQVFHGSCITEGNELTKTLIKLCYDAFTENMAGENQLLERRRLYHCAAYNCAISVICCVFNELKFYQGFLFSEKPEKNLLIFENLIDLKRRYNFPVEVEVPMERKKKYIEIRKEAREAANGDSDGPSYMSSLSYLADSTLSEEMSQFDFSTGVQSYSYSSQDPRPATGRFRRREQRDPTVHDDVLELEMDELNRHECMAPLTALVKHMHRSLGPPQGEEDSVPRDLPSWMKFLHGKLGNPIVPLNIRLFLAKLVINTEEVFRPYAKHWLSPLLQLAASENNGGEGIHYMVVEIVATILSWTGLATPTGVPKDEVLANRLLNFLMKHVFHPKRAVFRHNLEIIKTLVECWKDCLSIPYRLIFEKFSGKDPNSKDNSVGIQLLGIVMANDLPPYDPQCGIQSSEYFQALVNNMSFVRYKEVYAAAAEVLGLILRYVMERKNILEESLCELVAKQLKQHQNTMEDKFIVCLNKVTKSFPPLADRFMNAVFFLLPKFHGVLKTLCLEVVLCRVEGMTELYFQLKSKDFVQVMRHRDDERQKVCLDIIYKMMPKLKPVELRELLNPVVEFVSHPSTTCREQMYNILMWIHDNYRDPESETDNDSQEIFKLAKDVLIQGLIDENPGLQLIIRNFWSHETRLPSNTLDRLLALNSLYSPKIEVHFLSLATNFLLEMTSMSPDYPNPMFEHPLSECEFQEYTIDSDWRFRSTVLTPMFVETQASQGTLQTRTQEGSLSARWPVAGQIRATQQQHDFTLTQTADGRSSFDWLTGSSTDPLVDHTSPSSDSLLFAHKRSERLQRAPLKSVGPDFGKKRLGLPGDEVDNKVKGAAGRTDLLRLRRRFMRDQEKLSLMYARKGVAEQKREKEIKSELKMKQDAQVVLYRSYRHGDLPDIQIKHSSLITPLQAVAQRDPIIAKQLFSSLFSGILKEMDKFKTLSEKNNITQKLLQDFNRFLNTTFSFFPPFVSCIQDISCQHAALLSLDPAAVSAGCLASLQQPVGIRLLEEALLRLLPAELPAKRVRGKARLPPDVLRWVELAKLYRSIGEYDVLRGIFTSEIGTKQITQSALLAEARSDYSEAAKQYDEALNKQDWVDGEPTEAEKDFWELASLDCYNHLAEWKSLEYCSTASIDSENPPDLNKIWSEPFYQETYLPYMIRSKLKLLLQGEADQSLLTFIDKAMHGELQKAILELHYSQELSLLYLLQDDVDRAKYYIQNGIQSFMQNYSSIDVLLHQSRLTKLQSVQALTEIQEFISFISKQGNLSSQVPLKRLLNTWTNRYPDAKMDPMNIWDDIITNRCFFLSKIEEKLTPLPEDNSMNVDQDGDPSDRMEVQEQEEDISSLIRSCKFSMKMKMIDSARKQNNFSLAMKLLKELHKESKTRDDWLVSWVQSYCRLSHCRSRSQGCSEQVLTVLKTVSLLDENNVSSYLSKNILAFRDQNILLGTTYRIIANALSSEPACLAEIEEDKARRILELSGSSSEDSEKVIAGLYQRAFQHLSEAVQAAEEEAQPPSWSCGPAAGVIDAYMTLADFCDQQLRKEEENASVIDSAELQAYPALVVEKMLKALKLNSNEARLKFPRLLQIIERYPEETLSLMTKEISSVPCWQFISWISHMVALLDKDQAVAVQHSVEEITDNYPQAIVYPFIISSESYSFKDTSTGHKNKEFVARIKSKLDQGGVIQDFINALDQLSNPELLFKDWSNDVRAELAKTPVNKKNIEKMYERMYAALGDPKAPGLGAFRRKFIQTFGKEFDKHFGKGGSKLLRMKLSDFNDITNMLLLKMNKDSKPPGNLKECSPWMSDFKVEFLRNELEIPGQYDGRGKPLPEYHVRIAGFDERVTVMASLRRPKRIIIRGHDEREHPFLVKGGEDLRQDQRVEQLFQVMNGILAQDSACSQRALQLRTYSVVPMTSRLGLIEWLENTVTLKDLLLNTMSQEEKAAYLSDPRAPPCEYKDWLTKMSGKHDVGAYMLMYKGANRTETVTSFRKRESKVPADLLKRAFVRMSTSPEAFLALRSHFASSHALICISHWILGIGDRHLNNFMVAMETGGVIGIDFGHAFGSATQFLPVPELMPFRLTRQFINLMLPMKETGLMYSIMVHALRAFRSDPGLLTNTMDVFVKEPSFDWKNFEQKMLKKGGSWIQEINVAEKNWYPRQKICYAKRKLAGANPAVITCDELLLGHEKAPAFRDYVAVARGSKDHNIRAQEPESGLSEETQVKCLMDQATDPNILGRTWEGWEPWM

Row | IC50 [3] | SMILES | Ratio [1] | Ratio [2]
1 | 0.024 µM | O=C(CCN1CCN(c2ccccn2)CC1)Nc1ccc(-c2cccc3c(=O)cc(N4CCOCC4)oc23)c2sc3ccccc3c12 | 1.5 | 4.4
2 | 0.018 µM | CN(C)CC(=O)Nc1ccc(-c2cccc3c(=O)cc(N4CCOCC4)oc23)c2sc3ccccc3c12 | 1 | 7.4
3 | 0.01 µM | CN(C)CCN1CCN(CC(=O)Nc2ccc(-c3cccc4c(=O)cc(N5CCOCC5)oc34)c3sc4ccccc4c23)CC1 | 1.7 | 5.9
4 | 0.013 µM | CN1CCCC1CCNCCC(=O)Nc1ccc(-c2cccc3c(=O)cc(N4CCOCC4)oc23)c2sc3ccccc3c12 (stereo not given) | 1.3 | 1.2
5 | 0.006 µM | O=C(CN1CCN(CCOCCO)CC1)Nc1ccc(-c2cccc3c(=O)cc(N4CCOCC4)oc23)c2sc3ccccc3c12 | 1.6 | 3.2
6 | 0.051 µM | O=C(CN1CCCCCC1)Nc1ccc(-c2cccc3c(=O)cc(N4CCOCC4)oc23)c2sc3ccccc3c12 | 1.3 | 3.9
7 | 0.078 µM | CN(C)CCN(C)CCC(=O)Nc1ccc(-c2cccc3c(=O)cc(N4CCOCC4)oc23)c2sc3ccccc3c12 | 1.2 | 5.1
8 | 0.016 µM | CC(=O)N1CCN(C(=O)COc2ccc(-c3cccc4c(=O)cc(N5CCOCC5)oc34)c3sc4ccccc4c23)CC1 | 1 | 1.6
9 | 0.037 µM | CC(C)N1CCN(CCC(=O)Nc2ccc(-c3cccc4c(=O)cc(N5CCOCC5)oc34)c3sc4ccccc4c23)CC1 | 1.2 | 3.6
10 | 0.03 µM | CCN1CCCC1CNCC(=O)Nc1ccc(-c2cccc3c(=O)cc(N4CCOCC4)oc23)c2sc3ccccc3c12 (stereo not given) | 1.2 | 5.9
11 | 0.03 µM | O=C(CCN1CCN(c2ccc(F)cc2)CC1)Nc1ccc(-c2cccc3c(=O)cc(N4CCOCC4)oc23)c2sc3ccccc3c12 | 1.5 | 3.8
12 | 0.01 µM | CN(C)CCN1CCN(CCC(=O)Nc2ccc(-c3cccc4c(=O)cc(N5CCOCC5)oc34)c3sc4ccccc4c23)CC1 | 1.1 | 1.3
13 | 0.01 µM | O=C(CCNCCO)Nc1ccc(-c2cccc3c(=O)cc(N4CCOCC4)oc23)c2sc3ccccc3c12 | 0.9 | 0.9
14 | 0.037 µM | O=C(CCN1CCNCC1)Nc1ccc(-c2cccc3c(=O)cc(N4CCOCC4)oc23)c2sc3ccccc3c12 | 1 | 1.5
15 | 0.013 µM | O=C(CNCCCN1CCOCC1)Nc1ccc(-c2cccc3c(=O)cc(N4CCOCC4)oc23)c2sc3ccccc3c12 | 2 | 7.4
16 | 0.005 µM | CN(C)CCN(C)CCOc1ccc(-c2cccc3c(=O)cc(N4CCOCC4)oc23)c2sc3ccccc3c12 |  | 
17 | 0.02 µM | O=c1cc(N2CCOCC2)oc2c(-c3ccc(OCCN4CCCCC4)c4c3sc3ccccc34)cccc12 | 1.4 | 3.5
18 | 0.005 µM | CC(=O)N1CCN(CC(=O)Nc2ccc(-c3cccc4c(=O)cc(N5CCOCC5)oc34)c3sc4ccccc4c23)CC1 | 1.4 | 4.8
19 | 0.019 µM | O=C(COc1ccc(-c2cccc3c(=O)cc(N4CCOCC4)oc23)c2sc3ccccc3c12)N1CCCCC1 | 1.4 | 5.1
20 | 0.002 µM | COC(=O)[C@H](CO)NCCOc1ccc(-c2cccc3c(=O)cc(N4CCOCC4)oc23)c2sc3ccccc3c12 | 2.9 | 10.5
21 | 0.012 µM | O=C(CCNCc1ccncc1)Nc1ccc(-c2cccc3c(=O)cc(N4CCOCC4)oc23)c2sc3ccccc3c12 | 1.1 | 2.6
22 | 0.011 µM | CN(CC(N)=O)C(=O)COc1ccc(-c2cccc3c(=O)cc(N4CCOCC4)oc23)c2sc3ccccc3c12 | 0.9 | 1.4
23 | 0.041 µM | CN1CCCN(CCC(=O)Nc2ccc(-c3cccc4c(=O)cc(N5CCOCC5)oc34)c3sc4ccccc4c23)CC1 | 1.1 | 2.6
24 | 0.009 µM | O=C(CCNCCCN1CCOCC1)Nc1ccc(-c2cccc3c(=O)cc(N4CCOCC4)oc23)c2sc3ccccc3c12 | 0.9 | 1.4
25 | 0.018 µM | COCCN(CCOC)CC(=O)Nc1ccc(-c2cccc3c(=O)cc(N4CCOCC4)oc23)c2sc3ccccc3c12 | 1.5 | 7.9
26 | 0.004 µM | C[C@@H]1CN(CC(=O)Nc2ccc(-c3cccc4c(=O)cc(N5CCOCC5)oc34)c3sc4ccccc4c23)C[C@H](C)O1 | 1.3 | 8.2

Row | IC50 [3] | SMILES | Ratio [1] | Ratio [2]
27 | 0.03 µM | O=C(CN1CCCN(CCO)CC1)Nc1ccc(-c2cccc3c(=O)cc(N4CCOCC4)oc23)c2sc3ccccc3c12 | 1.2 | 3.3
28 | 0.022 µM | NCCNCCC(=O)Nc1ccc(-c2cccc3c(=O)cc(N4CCOCC4)oc23)c2sc3ccccc3c12 | 1.2 | 1.4
29 | 0.018 µM | O=C(CCN1CCN(c2ncccn2)CC1)Nc1ccc(-c2cccc3c(=O)cc(N4CCOCC4)oc23)c2sc3ccccc3c12 | 1.6 | 7.1
30 | 0.008 µM | NCCC(=O)Nc1ccc(-c2cccc3c(=O)cc(N4CCOCC4)oc23)c2sc3ccccc3c12 | 1.1 | 1.4
31 | 0.022 µM | CCN(CC)CCOc1ccc(-c2cccc3c(=O)cc(N4CCOCC4)oc23)c2sc3ccccc3c12 |  | 
32 | 0.006 µM | COCCN1CCN(CC(=O)Nc2ccc(-c3cccc4c(=O)cc(N5CCOCC5)oc34)c3sc4ccccc4c23)CC1 | 2.2 | 7.7
33 | 0.007 µM | O=C(CCNCC1CCCO1)Nc1ccc(-c2cccc3c(=O)cc(N4CCOCC4)oc23)c2sc3ccccc3c12 (stereo not given) | 2 | 4.7
34 | 0.015 µM | O=C(CN1CCN(c2ccc(F)cc2)CC1)Nc1ccc(-c2cccc3c(=O)cc(N4CCOCC4)oc23)c2sc3ccccc3c12 | 1 | 4.9
35 | 0.008 µM | CN(C)CCOc1ccc(-c2cccc3c(=O)cc(N4CCOCC4)oc23)c2sc3ccccc3c12 | 1.8 | 3.3
36 | 0.033 µM | CCN1CCN(CCC(=O)Nc2ccc(-c3cccc4c(=O)cc(N5CCOCC5)oc34)c3sc4ccccc4c23)CC1 | 1.4 | 4.1
37 | 0.01 µM | O=C(COc1ccc(-c2cccc3c(=O)cc(N4CCOCC4)oc23)c2sc3ccccc3c12)NCc1ccncc1 | 1 | 1.1
38 | 0.026 µM | O=C(CCN(CCO)CCO)Nc1ccc(-c2cccc3c(=O)cc(N4CCOCC4)oc23)c2sc3ccccc3c12 | 1 | 0.8
39 | 0.057 µM | CN(C)CCN(C)CC(=O)Nc1ccc(-c2cccc3c(=O)cc(N4CCOCC4)oc23)c2sc3ccccc3c12 | 1.1 | 5.7
40 | 0.031 µM | CCN(CCC(=O)Nc1ccc(-c2cccc3c(=O)cc(N4CCOCC4)oc23)c2sc3ccccc3c12)Cc1ccncc1 | 1 | 1.6
41 | 0.007 µM | O=C(CN1CCN(c2ccccn2)CC1)Nc1ccc(-c2cccc3c(=O)cc(N4CCOCC4)oc23)c2sc3ccccc3c12 | 1.8 | 9.9
42 | 0.037 µM | O=C(CCN1CCCCC1)Nc1ccc(-c2cccc3c(=O)cc(N4CCOCC4)oc23)c2sc3ccccc3c12 | 1.9 | 5
43 | 0.028 µM | CN1CCN(CCC(=O)Nc2ccc(-c3cccc4c(=O)cc(N5CCOCC5)oc34)c3sc4ccccc4c23)CC1 | 1 | 6.6
44 | 0.006 µM | CC(C)NCC(=O)CN1CCN(CC(=O)Nc2ccc(-c3cccc4c(=O)cc(N5CCOCC5)oc34)c3sc4ccccc4c23)CC1 | 2 | 8.8
45 | 0.019 µM | COCCN1CCN(CCC(=O)Nc2ccc(-c3cccc4c(=O)cc(N5CCOCC5)oc34)c3sc4ccccc4c23)CC1 | 1.3 | 3.5
46 | 0.024 µM | O=C(CN1CCNCC1)Nc1ccc(-c2cccc3c(=O)cc(N4CCOCC4)oc23)c2sc3ccccc3c12 | 1.4 | 5
47 | 0.008 µM | COCCNCCC(=O)Nc1ccc(-c2cccc3c(=O)cc(N4CCOCC4)oc23)c2sc3ccccc3c12 | 2.3 | 5.9
48 | 0.003 µM | CN(CCOc1ccc(-c2cccc3c(=O)cc(N4CCOCC4)oc23)c2sc3ccccc3c12)CC(N)=O | 1.4 | 7.7
49 | 0.038 µM | COc1ccc(CNCC(=O)Nc2ccc(-c3cccc4c(=O)cc(N5CCOCC5)oc34)c3sc4ccccc4c23)cc1 | 1.4 | 6.8
50 | 0.01 µM | CN1CCCN(CCOc2ccc(-c3cccc4c(=O)cc(N5CCOCC5)oc34)c3sc4ccccc4c23)CC1 | 1.5 | 3.6
51 | 0.042 µM | O=C(CCN1CCCN(CCO)CC1)Nc1ccc(-c2cccc3c(=O)cc(N4CCOCC4)oc23)c2sc3ccccc3c12 | 1.2 | 1.1
52 | 0.006 µM | O=C(CCNCCN1CCOCC1)Nc1ccc(-c2cccc3c(=O)cc(N4CCOCC4)oc23)c2sc3ccccc3c12 | 1.3 | 1.9

Row | SMILES | IC50 [3] | Ratio [1] | Ratio [2]
53 | CN1CCN(C(=O)COc2ccc(-c3cccc4c(=O)cc(N5CCOCC5)oc34)c3sc4ccccc4c23)CC1 | 0.029 µM | 1.1 | 1.8
